Results reported in PMC4206749 (Toxicological Research, 2014).

Assays:
[1] = test system: CHL cells; assay: Cytotoxicity assay; format: cell-based, Chinese hamster; settings: 7.81 to 1,000 μg/ml, 24 hr treatments
Outline: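 MTT viability test. Cells were seeded at 1 × 10^4 per well overnight, then exposed 24 hr to test compound; CHL range 7.81 to 1,000 μg/ml. MTT was added at 0.5 mg/ml final for 4 hr at 37℃, followed by DMSO lysis and absorbance at 550 nm. Values are percent of untreated control, with triplicate samples in three independent experiments; IC50 was calculated for CHL.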

[2] = test system: Salmonella typhimurium strain TA98; assay: Bacterial reverse mutation assay; format: cell-based
[3] = test system: CHL cells (Chinese hamster lung fibroblast cell line); assay: In vitro chromosomal aberration assay; format: cell-based; settings: 6~18 hr; for Gap / Numerical aberrations, PP + ER / Structural aberrations, Chromatid type, ctb / Structural aberrations, Chromatid type, cte / Structural aberrations, Chromosome type, csb / Structural aberrations, Chromosome type, cse / Structural aberrations, Others: 200 cells

**Q.** With `Oc1ccc(-c2ccc3cc(O)ccc3c2)c(O)c1` [HS-1793, 4-(6-hydroxy-2-naphthyl)-1,3-benzenediol] as the compound, how does the “Cell viability (MTT)” value [1] read?
**A.** decreased in dose dependent manner

**Q.** What about the “Number of reverse mutants/plate (Mean ± SD)” value ([2]; TA98, with S9 activation, 78.1 μg/plate) of the same compound?
**A.** 40 ± 4 reverse mutants/plate

**Q.** What about the “Number of reverse mutants/plate (Mean ± SD)” value ([2]; TA98, with S9 activation, 312.5 μg/plate) of the same compound?
**A.** 43 ± 8 reverse mutants/plate

**Q.** And the “Number of reverse mutants/plate (Mean ± SD)” value ([2]; TA98, with S9 activation, 625 μg/plate)?
**A.** 42 ± 4 reverse mutants/plate

**Q.** What about the “Number of reverse mutants/plate (Mean ± SD)” value ([2]; TA98, with S9 activation, 1,250 μg/plate) of the same compound?
**A.** 43 ± 4 reverse mutants/plate

**Q.** What about the “Number of reverse mutants/plate (Mean ± SD)” value ([2]; TA98, with S9 activation, 2,500 μg/plate) of the same compound?
**A.** 44 ± 4 reverse mutants/plate

**Q.** And the “Number of reverse mutants/plate (Mean ± SD)” value ([2]; TA98, with S9 activation, 5,000 μg/plate)?
**A.** 33 ± 2 reverse mutants/plate

**Q.** And the “Number of reverse mutants/plate (Mean ± SD)” value ([2]; TA98, without S9 activation, 78.1 μg/plate)?
**A.** 29 ± 2 reverse mutants/plate

**Q.** What about the “Number of reverse mutants/plate (Mean ± SD)” value ([2]; TA98, without S9 activation, 156.3 μg/plate) of the same compound?
**A.** 27 ± 2 reverse mutants/plate

**Q.** And the “Number of reverse mutants/plate (Mean ± SD)” value ([2]; TA98, without S9 activation, 312.5 μg/plate)?
**A.** 30 ± 4 reverse mutants/plate

**Q.** And the “Number of reverse mutants/plate (Mean ± SD)” value ([2]; TA98, without S9 activation, 625 μg/plate)?
**A.** 26 ± 3 reverse mutants/plate

**Q.** And the “Number of reverse mutants/plate (Mean ± SD)” value ([2]; TA98, without S9 activation, 1,250 μg/plate)?
**A.** 25 ± 2 reverse mutants/plate

**Q.** What about the “Number of reverse mutants/plate (Mean ± SD)” value ([2]; TA98, without S9 activation, 2,500 μg/plate) of the same compound?
**A.** 28 ± 1 reverse mutants/plate

**Q.** What about the “Number of reverse mutants/plate (Mean ± SD)” value ([2]; TA98, without S9 activation, 5,000 μg/plate) of the same compound?
**A.** 27 ± 3 reverse mutants/plate

**Q.** And the Growth index ([3]; S9 (+), 6.25 μg/ml)?
**A.** 98%

**Q.** And the “Total frequency (+) Gap” value ([3]; S9 (+), 6.25 μg/ml)?
**A.** 1.5%

**Q.** What about the “Total frequency (−) Gap” value ([3]; S9 (+), 6.25 μg/ml) of the same compound?
**A.** 1%

**Q.** And the Gap ([3]; S9 (+), 6.25 μg/ml)?
**A.** 1

**Q.** What about the “Numerical aberrations, PP + ER” value ([3]; S9 (+), 6.25 μg/ml) of the same compound?
**A.** 0

**Q.** What about the “Structural aberrations, Chromatid type, ctb” value (from here on “Structural aberrations … ctb”) ([3]; S9 (+), 6.25 μg/ml) of the same compound?
**A.** 1

**Q.** And the “Structural aberrations, Chromatid type, cte” value (shortened to “Structural aberrations … cte”) ([3]; S9 (+), 6.25 μg/ml)?
**A.** 1

**Q.** And the “Structural aberrations, Chromosome type, csb” value (“Structural aberrations … csb” below) ([3]; S9 (+), 6.25 μg/ml)?
**A.** 0

**Q.** And the “Structural aberrations, Chromosome type, cse” value (“Structural aberrations … cse” for short) ([3]; S9 (+), 6.25 μg/ml)?
**A.** 0

**Q.** What about the “Structural aberrations, Others” value ([3]; S9 (+), 6.25 μg/ml) of the same compound?
**A.** 0

**Q.** And the Growth index ([3]; S9 (+), 12.5 μg/ml)?
**A.** 95%

**Q.** And the “Total frequency (+) Gap” value ([3]; S9 (+), 12.5 μg/ml)?
**A.** 1%

**Q.** What about the “Total frequency (−) Gap” value ([3]; S9 (+), 12.5 μg/ml) of the same compound?
**A.** 0.5%

**Q.** And the Gap ([3]; S9 (+), 12.5 μg/ml)?
**A.** 1

**Q.** And the “Numerical aberrations, PP + ER” value ([3]; S9 (+), 12.5 μg/ml)?
**A.** 0

**Q.** What about the “Structural aberrations … ctb” value ([3]; S9 (+), 12.5 μg/ml) of the same compound?
**A.** 0

**Q.** And the “Structural aberrations … cte” value ([3]; S9 (+), 12.5 μg/ml)?
**A.** 1

**Q.** What about the “Structural aberrations … csb” value ([3]; S9 (+), 12.5 μg/ml) of the same compound?
**A.** 0

**Q.** And the “Structural aberrations … cse” value ([3]; S9 (+), 12.5 μg/ml)?
**A.** 0

**Q.** What about the “Structural aberrations, Others” value ([3]; S9 (+), 12.5 μg/ml) of the same compound?
**A.** 0

**Q.** What about the Growth index ([3]; S9 (+), 25 μg/ml) of the same compound?
**A.** 89%

**Q.** And the “Total frequency (+) Gap” value ([3]; S9 (+), 25 μg/ml)?
**A.** 3.5%

**Q.** And the “Total frequency (−) Gap” value ([3]; S9 (+), 25 μg/ml)?
**A.** 2.5%

**Q.** And the Gap ([3]; S9 (+), 25 μg/ml)?
**A.** 2

**Q.** And the “Numerical aberrations, PP + ER” value ([3]; S9 (+), 25 μg/ml)?
**A.** 0

**Q.** And the “Structural aberrations … ctb” value ([3]; S9 (+), 25 μg/ml)?
**A.** 2

**Q.** And the “Structural aberrations … cte” value ([3]; S9 (+), 25 μg/ml)?
**A.** 3

**Q.** And the “Structural aberrations … csb” value ([3]; S9 (+), 25 μg/ml)?
**A.** 0

**Q.** What about the “Structural aberrations … cse” value ([3]; S9 (+), 25 μg/ml) of the same compound?
**A.** 0

**Q.** What about the “Structural aberrations, Others” value ([3]; S9 (+), 25 μg/ml) of the same compound?
**A.** 0

**Q.** What about the “Total frequency (+) Gap” value ([3]; S9 (+), 50 μg/ml) of the same compound?
**A.** 3%

**Q.** What about the “Total frequency (−) Gap” value ([3]; S9 (+), 50 μg/ml) of the same compound?
**A.** 2.5%

**Q.** And the Gap ([3]; S9 (+), 50 μg/ml)?
**A.** 1

**Q.** What about the “Numerical aberrations, PP + ER” value ([3]; S9 (+), 50 μg/ml) of the same compound?
**A.** 0

**Q.** What about the “Structural aberrations … ctb” value ([3]; S9 (+), 50 μg/ml) of the same compound?
**A.** 3

**Q.** And the “Structural aberrations … csb” value ([3]; S9 (+), 50 μg/ml)?
**A.** 0

**Q.** What about the “Structural aberrations … cse” value ([3]; S9 (+), 50 μg/ml) of the same compound?
**A.** 0

**Q.** What about the “Structural aberrations, Others” value ([3]; S9 (+), 50 μg/ml) of the same compound?
**A.** 0

**Q.** What about the Growth index ([3]; S9 (+), 100 μg/ml) of the same compound?
**A.** 71%

**Q.** And the “Total frequency (+) Gap” value ([3]; S9 (+), 100 μg/ml)?
**A.** 1.5%

**Q.** And the “Total frequency (−) Gap” value ([3]; S9 (+), 100 μg/ml)?
**A.** 0.5%

**Q.** What about the Gap ([3]; S9 (+), 100 μg/ml) of the same compound?
**A.** 2

**Q.** What about the “Numerical aberrations, PP + ER” value ([3]; S9 (+), 100 μg/ml) of the same compound?
**A.** 0

**Q.** And the “Structural aberrations … ctb” value ([3]; S9 (+), 100 μg/ml)?
**A.** 0

**Q.** And the “Structural aberrations … cte” value ([3]; S9 (+), 100 μg/ml)?
**A.** 1

**Q.** And the “Structural aberrations … csb” value ([3]; S9 (+), 100 μg/ml)?
**A.** 0

**Q.** And the “Structural aberrations … cse” value ([3]; S9 (+), 100 μg/ml)?
**A.** 0

**Q.** And the “Structural aberrations, Others” value ([3]; S9 (+), 100 μg/ml)?
**A.** 0

**Q.** What about the Growth index ([3]; S9 (−), 6.25 μg/ml) of the same compound?
**A.** 98%

**Q.** And the “Total frequency (+) Gap” value ([3]; S9 (−), 6.25 μg/ml)?
**A.** 1.5%

**Q.** What about the “Total frequency (−) Gap” value ([3]; S9 (−), 6.25 μg/ml) of the same compound?
**A.** 1%

**Q.** What about the Gap ([3]; S9 (−), 6.25 μg/ml) of the same compound?
**A.** 1

**Q.** What about the “Numerical aberrations, PP + ER” value ([3]; S9 (−), 6.25 μg/ml) of the same compound?
**A.** 0

**Q.** What about the “Structural aberrations … ctb” value ([3]; S9 (−), 6.25 μg/ml) of the same compound?
**A.** 0

**Q.** What about the “Structural aberrations … cte” value ([3]; S9 (−), 6.25 μg/ml) of the same compound?
**A.** 2

**Q.** What about the “Structural aberrations … csb” value ([3]; S9 (−), 6.25 μg/ml) of the same compound?
**A.** 0

**Q.** And the “Structural aberrations … cse” value ([3]; S9 (−), 6.25 μg/ml)?
**A.** 0

**Q.** And the “Structural aberrations, Others” value ([3]; S9 (−), 6.25 μg/ml)?
**A.** 0

**Q.** What about the Growth index ([3]; S9 (−), 12.5 μg/ml) of the same compound?
**A.** 90%
